Experimental data from ChEMBL document CHEMBL1146840, “Syntheses and radical scavenging activities of resveratrol derivatives” (Bioorg Med Chem Lett, 2004).

Legend:
[1] = Free radical scavenging activity of DPPH relative to resveratrol was determined
Summary of the method: (§1)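 Ethanolic DPPH (1.01×10^-4 M) plus sample (1:9 by volume), 30 min at room temperature, absorbance at 518 nm, decrease versus control. Triplicate, repeated at least three times. The relative value is the IC50 of resveratrol divided by the IC50 of the test compound.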

[2] = Free radical scavenging activity of DPPH was determined
Summary of the method: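 DPPH bleaching assay: sample solution mixed 1:9 with ethanolic DPPH (1.01×10^-4 M), kept 30 min at room temperature, then A518 read and remaining DPPH calculated. Triplicate, repeated at least three times.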

[3] = Free radical scavenging activity of DPPH expressed as percent polyphenol
[4] = Free radical scavenging activity of DPPH was determined; value taken from reference 11
[5] = Free radical scavenging activity of DPPH w.r.t. resveratrol was determined; summary of the method: as §1
[6] = Half life of the radiolabeled compound was determined; format: ADME

Row | Structure (SMILES) | Relative IC50 [1] | IC50 [2] | Activity [3] | IC50 [4] | Relative IC50 [5] | T1/2 [6]
1 | Oc1ccc(/C=C/c2cc(O)c(I)c(O)c2)cc1 | 1.75 | 70.6 µM | 72% |  |  | 
2 | COc1ccc(/C=C/c2cc(OC)cc(OC)c2Br)cc1 |  |  | 26.6% |  |  | 
3 | OC[C@H]1O[C@@H](Oc2cc(O)cc(/C=C/c3ccc(O)c(O)c3)c2)[C@H](O)[C@@H](O)[C@@H]1O | 2.42 |  |  | 30.6 µM |  | 
4 | COc1cc(/C=C/c2ccc(O)c(CCF)c2)cc(OC)c1 | 1.77 | 69.5 µM | 50.4% |  |  | 
5 | Oc1ccc(/C=C/c2cc(O)cc(O)c2Br)cc1 | 3.43 | 35.9 µM | 85.8% |  |  | 
6 | Oc1cc(O)c2c(c1)O[C@H](c1ccc(O)c(O)c1)[C@@H](O)C2 [CIANIDANOL] | 3.66 |  |  | 20.2 µM |  | 
7 | Oc1ccc(/C=C/c2cc(O)cc(O)c2)cc1 [RESVERATROL] |  | 123 µM | 100% | 74 µM | 1 | 
8 | Oc1cc(O)cc(/C=C/c2ccc(O)c(O)c2)c1 [PICEATANNOL] | 2.55 |  |  | 29 µM |  | 
9 | Oc1cc(O)cc(/C=C/c2ccc(O)c(Br)c2)c1 | 2.41 | 51.2 µM | 98% |  |  | 
10 | Oc1cc(O)cc(/C=C/c2ccc(O)c(I)c2)c1 | 1.68 | 73.4 µM | 88% |  |  | 
11 | OC[C@H]1O[C@@H](Oc2cc(O)cc(/C=C/c3ccc(O)cc3)c2)[C@H](O)[C@@H](O)[C@@H]1O [PICEID] | 0.37 |  |  | 200 µM |  | 
12 | [18FH] [F-18] |  |  |  |  |  | 1.83 h
13 | Oc1cc(O)c2c(c1)O[C@H](c1ccc(O)c(O)c1)[C@H](O)C2 [(-)-EPICATECHIN] | 4.71 |  |  | 15.7 µM |  | 
14 | Oc1cc(O)cc(/C=C/c2ccc(O)c(CCF)c2)c1 | 2.6 | 47.4 µM | 95.6% |  |  | 
